Results published in ChEMBL document CHEMBL5303300, “EUbOPEN Chemogenomics Library - Multiplex” (2023).
Values joined by “and” are separate entries in the source; they are usually repeats but may differ in a detail not shown here. Equal entries are not always repeated.

Test system: U2OS
Experiment: Multiplex assay against U2OS
Format: toxicity, cell-based
Details: human, number of replicates 2
Procedure, shortened: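 Phenotypes for tubulin, mitochondrial mass and membrane permeability are expressed as per cents of healthy-nucleus cells. Cells were stained live at seeding with Hoechst33342, BioTracker Green Microtubule Cytoskeleton Dye, MitoTracker Red and Annexin V Alexa Fluor 680, then imaged after compound addition on a CQ1 microscope at 37°C and 5% CO2. Machine-learning gating in CellPathfinder separated Hoechst high-intensity objects from normal cells, divided normal cells by nuclear state (healthy, pyknosed, fragmented) and divided pyknosed cells into mitotic or apoptotic.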

[1] = 12 h, 1 µM, compound concentration 1 uM
[2] = 12 h, 10 µM, compound concentration 10 uM
[3] = 24 h, 1 µM, compound concentration 1 uM
[4] = 24 h, 10 µM, compound concentration 10 uM
[5] = 48 h, 1 µM, compound concentration 1 uM
[6] = 48 h, 10 µM, compound concentration 10 uM

NCC1CCC(CNc2nc(NCc3ccccc3OC(F)(F)F)ncc2[N+](=O)[O-])CC1 (stereo not given)
Population Apoptotic (%) [1]: 50% and 43% | Population Fragmented Nuclei (%) [1]: 5% and 1% | Population Healthy Nuclei (%) [1]: 74% and 87% | Population Hoechst High Intensity Objects (%) [1]: 0% | Population Membrane Permeable-Phenotype (%) [1]: 7% | Population Mitochondria Different-Phenotype (%) [1]: 7% and 18% | Population Mitotic Cells (%) [1]: 50% and 56% | Population Normal (%) [1]: 100% and 99% | Population Pyknosed Nuclei (%) [1]: 19% and 11% | Population Tubulin-Different-Phenotype (%) [1]: 31% and 29% | Population Apoptotic (%) [2]: 68% and 67% | Population Fragmented Nuclei (%) [2]: 24% and 19% | Population Healthy Nuclei (%) [2]: 36% and 61% | Population Hoechst High Intensity Objects (%) [2]: 0% | Population Membrane Permeable-Phenotype (%) [2]: 53% and 34% | Population Mitochondria Different-Phenotype (%) [2]: 73% and 64% | Population Mitotic Cells (%) [2]: 31% and 32% | Population Normal (%) [2]: 100% | Population Pyknosed Nuclei (%) [2]: 39% and 19% | Population Tubulin-Different-Phenotype (%) [2]: 93% and 76% | Population Apoptotic (%) [3]: 60% | Population Fragmented Nuclei (%) [3]: 1% and 0% | Population Healthy Nuclei (%) [3]: 81% and 85% | Population Hoechst High Intensity Objects (%) [3]: 0% | Population Membrane Permeable-Phenotype (%) [3]: 4% and 5% | Population Mitochondria Different-Phenotype (%) [3]: 0% and 22% | Population Mitotic Cells (%) [3]: 40% and 39% | Population Normal (%) [3]: 100% | Population Pyknosed Nuclei (%) [3]: 16% and 13% | Population Tubulin-Different-Phenotype (%) [3]: 20% and 30% | Population Apoptotic (%) [4]: 100% and 80% | Population Fragmented Nuclei (%) [4]: 28% and 21% | Population Healthy Nuclei (%) [4]: 31% and 59% | Population Hoechst High Intensity Objects (%) [4]: 0% | Population Membrane Permeable-Phenotype (%) [4]: 63% and 43% | Population Mitochondria Different-Phenotype (%) [4]: 36% and 55% | Population Mitotic Cells (%) [4]: 0% and 19% | Population Normal (%) [4]: 100% | Population Pyknosed Nuclei (%) [4]: 40% and 19% | Population Tubulin-Different-Phenotype (%) [4]: 90% and 81% | Population Apoptotic (%) [5]: 76% and 78% | Population Fragmented Nuclei (%) [5]: 6% and 1% | Population Healthy Nuclei (%) [5]: 71% and 88% | Population Hoechst High Intensity Objects (%) [5]: 0% | Population Membrane Permeable-Phenotype (%) [5]: 7% and 2% | Population Mitochondria Different-Phenotype (%) [5]: 3% and 10% | Population Mitotic Cells (%) [5]: 23% and 21% | Population Normal (%) [5]: 100% | Population Pyknosed Nuclei (%) [5]: 21% and 9% | Population Tubulin-Different-Phenotype (%) [5]: 19% and 34% | Population Apoptotic (%) [6]: 100% and 91% | Population Fragmented Nuclei (%) [6]: 24% and 21% | Population Healthy Nuclei (%) [6]: 24% and 54% | Population Hoechst High Intensity Objects (%) [6]: 0% | Population Membrane Permeable-Phenotype (%) [6]: 100% and 72% | Population Mitochondria Different-Phenotype (%) [6]: 75% and 46% | Population Mitotic Cells (%) [6]: 0% and 8% | Population Normal (%) [6]: 100% | Population Pyknosed Nuclei (%) [6]: 51% and 23% | Population Tubulin-Different-Phenotype (%) [6]: 100% and 86%

CCn1ccc(Nc2ncc3c(n2)-c2c(nn(C)c2-c2ccc(-c4cnn(C)c4)cc2Cl)CC3)n1
Population Apoptotic (%) [1]: 62% and 57% | Population Fragmented Nuclei (%) [1]: 5% and 15% | Population Healthy Nuclei (%) [1]: 83% and 63% | Population Hoechst High Intensity Objects (%) [1]: 0% | Population Mitochondria Different-Phenotype (%) [1]: 1% and 9% | Population Mitotic Cells (%) [1]: 37% and 42% | Population Normal (%) [1]: 100% | Population Pyknosed Nuclei (%) [1]: 11% and 21% | Population Tubulin-Different-Phenotype (%) [1]: 78% and 47% | Population Apoptotic (%) [2]: 62% and 66% | Population Fragmented Nuclei (%) [2]: 3% and 4% | Population Healthy Nuclei (%) [2]: 71% and 83% | Population Hoechst High Intensity Objects (%) [2]: 0% | Population Membrane Permeable-Phenotype (%) [2]: 13% and 4% | Population Mitochondria Different-Phenotype (%) [2]: 8% and 4% | Population Mitotic Cells (%) [2]: 37% and 33% | Population Normal (%) [2]: 100% | Population Pyknosed Nuclei (%) [2]: 25% and 11% | Population Tubulin-Different-Phenotype (%) [2]: 39% and 29% | Population Apoptotic (%) [3]: 70% and 62% | Population Healthy Nuclei (%) [3]: 85% and 64% | Population Hoechst High Intensity Objects (%) [3]: 0% | Population Mitochondria Different-Phenotype (%) [3]: 1% and 6% | Population Mitotic Cells (%) [3]: 29% and 37% | Population Normal (%) [3]: 99% and 100% | Population Pyknosed Nuclei (%) [3]: 9% and 17% | Population Tubulin-Different-Phenotype (%) [3]: 76% and 37% | Population Apoptotic (%) [4]: 83% and 63% | Population Fragmented Nuclei (%) [4]: 8% and 5% | Population Healthy Nuclei (%) [4]: 75% and 82% | Population Hoechst High Intensity Objects (%) [4]: 0% | Population Membrane Permeable-Phenotype (%) [4]: 7% and 2% | Population Mitochondria Different-Phenotype (%) [4]: 18% and 6% | Population Mitotic Cells (%) [4]: 16% and 36% | Population Normal (%) [4]: 100% | Population Pyknosed Nuclei (%) [4]: 16% and 11% | Population Tubulin-Different-Phenotype (%) [4]: 44% and 29% | Population Apoptotic (%) [5]: 63% and 100% | Population Healthy Nuclei (%) [5]: 89% and 77% | Population Hoechst High Intensity Objects (%) [5]: 0% | Population Membrane Permeable-Phenotype (%) [5]: 1% and 8% | Population Mitochondria Different-Phenotype (%) [5]: 0% and 4% | Population Normal (%) [5]: 100% | Population Pyknosed Nuclei (%) [5]: 7% and 9% | Population Tubulin-Different-Phenotype (%) [5]: 81% and 40% | Population Apoptotic (%) [6]: 68% and 75% | Population Fragmented Nuclei (%) [6]: 8% and 3% | Population Healthy Nuclei (%) [6]: 55% and 80% | Population Hoechst High Intensity Objects (%) [6]: 0% | Population Membrane Permeable-Phenotype (%) [6]: 4% and 3% | Population Mitochondria Different-Phenotype (%) [6]: 12% and 4% | Population Mitotic Cells (%) [6]: 31% and 25% | Population Normal (%) [6]: 100% and 99% | Population Pyknosed Nuclei (%) [6]: 35% and 16% | Population Tubulin-Different-Phenotype (%) [6]: 44% and 35%
